Source: ChEMBL document CHEMBL3994633, “Exploration of phenylpropanoic acids as agonists of the free fatty acid receptor 4 (FFA4): Identification of an orally efficacious FFA4 agonist” (Bioorg Med Chem Lett, 2017)
Where a chain is given by its changes, count along the chain named.

Columns and labels:
[1] = molecular target: Free fatty acid receptor 1 (Rattus norvegicus, UniProt Q8K3T4); experiment: Agonist activity at rat FFA1 receptor
Mus musculus [2] = organism: Mus musculus; experiment: Selectivity ratio of EC50 for mouse FFA1 receptor to EC50 for mouse FFA4 receptor
[3] = Cmax in C57BL/6J mouse at 10 mg/kg, po; assay type: ADME, organism-based; design: dose 10 mg/kg, route oral; conditions: in vivo
In short: (§1)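 C57BL/6J mice (n = 2), single oral dose of 10 mg/kg given as a suspension in 0.5% HMPC: 0.1% Tween. Plasma Cmax and AUC (hr*ng/mL) measured; %F calculated against the IV leg.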

[4] = Clearance in C57BL/6J mouse at 4.2 mg/kg, iv; assay type: ADME, organism-based; conditions: in vivo
In short: (§2)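 C57BL/6J mice (n = 2) dosed intravenously at 3 or 4.2 mg/kg. Clearance (mL/min/kg) and AUC (hr*ng/mL) derived from plasma concentrations.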

Rattus norvegicus [5] = experiment: Antidiabetic activity in ZDF rat assessed as plasma glucose level at 10 mg/kg bid for 14 days (reference value: 192 mg/dl); assay type: functional
[6] = molecular target: T1, Free fatty acid receptor 1 (Homo sapiens, UniProt O14842); experiment: Agonist activity at human FFA1 receptor expressed in human U2OS cells co-expressing Galpha16 assessed as calcium mobilization by Fluo-4 dye based FLIPR assay; assay type: functional, cell-based; conditions: read-out: EC50
In short: (§3)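 U2OS cells transiently expressing human FFA1 or FFA4. Agonism measured from a ten-point dose-response curve with FLIPR readout, giving EC50 (nM) and efficacy (% max response). Values are means of three experiments.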

[7] = Protein binding in human plasma; assay type: ADME, cell-free; conditions: read-out: PPB
[8] = molecular target: T2, Free fatty acid receptor 4 (Homo sapiens, UniProt Q5NUL3); experiment: Agonist activity at human FFA4 receptor expressed in human U2OS cells co-expressing Galpha16 assessed as calcium mobilization by Fluo-4 dye based FLIPR assay; assay type: functional, cell-based; in short: as §3
T2 sequence (Q5NUL3 whole entry): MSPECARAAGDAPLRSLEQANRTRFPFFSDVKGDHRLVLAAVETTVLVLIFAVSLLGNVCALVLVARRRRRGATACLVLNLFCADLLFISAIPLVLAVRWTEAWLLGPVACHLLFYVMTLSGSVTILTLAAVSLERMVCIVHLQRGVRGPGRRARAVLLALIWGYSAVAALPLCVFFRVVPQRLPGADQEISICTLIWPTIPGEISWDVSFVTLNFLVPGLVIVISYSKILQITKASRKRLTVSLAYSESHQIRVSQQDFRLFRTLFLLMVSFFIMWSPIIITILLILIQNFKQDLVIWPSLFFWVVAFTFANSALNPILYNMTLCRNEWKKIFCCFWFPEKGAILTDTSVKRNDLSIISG

[9] = molecular target: T3, Free fatty acid receptor 4 (Mus musculus) (UniProt Q7TMA4); experiment: Agonist activity at mouse FFA4 receptor relative to control
T3 sequence (whole entry): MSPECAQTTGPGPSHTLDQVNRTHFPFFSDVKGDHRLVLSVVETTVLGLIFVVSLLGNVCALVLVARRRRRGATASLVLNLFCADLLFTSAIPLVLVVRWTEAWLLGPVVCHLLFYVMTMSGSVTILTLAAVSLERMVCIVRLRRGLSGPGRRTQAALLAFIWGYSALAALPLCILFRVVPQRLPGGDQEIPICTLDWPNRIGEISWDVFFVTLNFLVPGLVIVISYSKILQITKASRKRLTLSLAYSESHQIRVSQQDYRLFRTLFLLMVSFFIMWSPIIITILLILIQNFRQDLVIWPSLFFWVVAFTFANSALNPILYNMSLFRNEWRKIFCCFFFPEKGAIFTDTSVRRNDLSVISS

Mus musculus [10] = experiment: Antidiabetic activity in db/db mouse assessed as reduction in HbA1c level at 100 mg/kg, po bid after 2 weeks relative to control; assay type: functional; design: scale not given: the % may be the effect or the level left
In short: (§4)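 Fed db/db mice given vehicle or 100 mg/kg orally twice daily for 2 weeks. Blood glucose measured before treatment and after 1 and 2 weeks; HbA1c measured before and after 2 weeks.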

[11] = molecular target: T1, Free fatty acid receptor 1; experiment: Agonist activity at human FFA1 receptor expressed in human U2OS cells co-expressing Galpha16 assessed as calcium mobilization by Fluo-4 dye based FLIPR assay relative to GSK137647A; assay type: functional, cell-based; in short: as §3
[12] = molecular target: T4, Free fatty acid receptor 2 (Homo sapiens, UniProt O15552); experiment: Agonist activity at human FFA2 receptor by FLIPR assay
T4 sequence (O15552 whole entry): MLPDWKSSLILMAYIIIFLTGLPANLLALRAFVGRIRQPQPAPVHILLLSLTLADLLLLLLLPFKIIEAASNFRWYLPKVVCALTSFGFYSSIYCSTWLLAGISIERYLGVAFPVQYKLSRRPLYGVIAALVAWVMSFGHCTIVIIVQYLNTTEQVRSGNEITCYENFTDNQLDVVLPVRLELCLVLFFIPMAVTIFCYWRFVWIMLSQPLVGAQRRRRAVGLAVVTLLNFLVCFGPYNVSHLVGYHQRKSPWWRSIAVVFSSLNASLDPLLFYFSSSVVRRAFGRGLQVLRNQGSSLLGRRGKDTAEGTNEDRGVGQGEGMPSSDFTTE
In short: (§5)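 Human FFA2 or FFA3 agonism tested in FLIPR-based full-curve functional assays. EC50 (nM) and max response (%) reported.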

[13] = molecular target: Free fatty acid receptor 1 (Mus musculus, UniProt Q76JU9); experiment: Agonist activity at mouse FFA1 receptor
Homo sapiens = organism: Homo sapiens; experiment: Selectivity ratio of EC50 for human FFA1 receptor expressed in human U2OS cells co-expressing Galpha16 to EC50 for human FFA4 receptor expressed in human U2OS cells co-expressing Galpha16; assay type: cell-based
[14] = molecular target: T5, Free fatty acid receptor 3 (Homo sapiens, UniProt O14843); experiment: Agonist activity at human FFA3 receptor by FLIPR assay; in short: as §5
T5 sequence (O14843 whole entry): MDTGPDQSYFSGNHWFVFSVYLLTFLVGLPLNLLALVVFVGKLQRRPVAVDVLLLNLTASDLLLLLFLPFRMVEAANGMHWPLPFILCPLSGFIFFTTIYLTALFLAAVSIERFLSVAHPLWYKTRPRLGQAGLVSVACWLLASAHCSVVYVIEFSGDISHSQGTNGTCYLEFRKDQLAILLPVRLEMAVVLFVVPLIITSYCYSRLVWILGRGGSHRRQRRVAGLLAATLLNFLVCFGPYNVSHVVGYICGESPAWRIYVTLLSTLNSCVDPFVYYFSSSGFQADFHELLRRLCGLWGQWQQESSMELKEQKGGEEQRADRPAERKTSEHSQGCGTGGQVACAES

[15] = molecular target: Free fatty acid receptor 1 (Mus musculus) (UniProt Q76JU9); experiment: Agonist activity at mouse FFA1 receptor relative to control
[16] = molecular target: T6, Free fatty acid receptor 4 (Rattus norvegicus) (UniProt Q2AC31); experiment: Agonist activity at rat FFA4 receptor relative to control
T6 sequence (whole entry): T3 sequence (whole entry) with H15R, L17P, V42L, A66V, A75V, N328S, D348E, V351I, S361T

[17] = AUC in C57BL/6J mouse at 4.2 mg/kg, iv; assay type: ADME, organism-based; conditions: in vivo; in short: as §2
[18] = Half life in C57BL/6J mouse at 10 mg/kg, po; assay type: ADME, organism-based; conditions: in vivo
[19] = molecular target: T7, Free fatty acid receptor 4 (Homo sapiens) (UniProt Q5NUL3); experiment: Agonist activity at human FFA4 receptor expressed in human U2OS cells co-expressing Galpha16 assessed as calcium mobilization by Fluo-4 dye based FLIPR assay relative to GSK137647A; assay type: functional, cell-based; in short: as §3
T7 sequence (whole entry): T2 sequence (Q5NUL3 whole entry)

Mus musculus [20] = experiment: Antidiabetic activity in db/db mouse assessed as plasma glucose level at 100 mg/kg, po bid after 2 weeks (reference value: 276 mg/dl); assay type: functional; in short: as §4
[21] = molecular target: T8, Free fatty acid receptor 2 (Homo sapiens) (UniProt O15552); experiment: Agonist activity at human FFA2 receptor by FLIPR assay relative to control; in short: as §5
T8 sequence (whole entry): T4 sequence (O15552 whole entry)

Rattus norvegicus [22] = experiment: Antidiabetic activity in ZDF rat assessed as plasma glucose level at 100 mg/kg bid for 14 days (reference value: 192 mg/dl); assay type: functional
[23] = molecular target: T9, Free fatty acid receptor 4 (Rattus norvegicus, UniProt Q2AC31); experiment: Agonist activity at rat FFA4 receptor
T9 sequence (Q2AC31 whole entry): T3 sequence (whole entry) with H15R, L17P, V42L, A66V, A75V, N328S, D348E, V351I, S361T

[24] = molecular target: T10, Free fatty acid receptor 4 (Mus musculus, UniProt Q7TMA4); experiment: Agonist activity at mouse FFA4 receptor
T10 sequence (Q7TMA4 whole entry): T3 sequence (whole entry)

[25] = Oral bioavailability in C57BL/6J mouse at 10 mg/kg; assay type: ADME, organism-based; conditions: in vivo; in short: as §1
Rattus norvegicus [26] = organism: Rattus norvegicus; experiment: Selectivity ratio of EC50 for rat FFA1 receptor to EC50 for rat FFA4 receptor
[27] = AUC in C57BL/6J mouse at 10 mg/kg, po; assay type: ADME, organism-based; conditions: in vivo; in short: as §1

T1 sequence (O14842 whole entry): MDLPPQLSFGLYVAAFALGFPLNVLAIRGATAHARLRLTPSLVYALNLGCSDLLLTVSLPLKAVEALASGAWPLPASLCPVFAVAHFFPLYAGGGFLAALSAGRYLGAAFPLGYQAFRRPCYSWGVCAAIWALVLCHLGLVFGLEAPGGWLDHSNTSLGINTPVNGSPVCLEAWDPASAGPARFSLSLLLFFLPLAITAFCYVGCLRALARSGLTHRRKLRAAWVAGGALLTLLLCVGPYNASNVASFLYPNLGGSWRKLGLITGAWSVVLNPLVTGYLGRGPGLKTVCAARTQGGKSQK
Sequence of Free fatty acid receptor 1 (Rattus norvegicus, UniProt Q8K3T4) (Q8K3T4 whole entry): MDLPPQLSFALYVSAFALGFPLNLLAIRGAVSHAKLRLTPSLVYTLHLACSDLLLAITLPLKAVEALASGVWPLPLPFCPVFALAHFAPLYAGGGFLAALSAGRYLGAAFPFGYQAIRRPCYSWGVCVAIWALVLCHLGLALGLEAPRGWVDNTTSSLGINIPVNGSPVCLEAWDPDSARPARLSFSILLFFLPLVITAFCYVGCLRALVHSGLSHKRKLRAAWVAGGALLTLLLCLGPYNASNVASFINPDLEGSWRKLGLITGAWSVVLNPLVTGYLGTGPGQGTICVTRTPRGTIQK
Sequence of Free fatty acid receptor 1 (Mus musculus) (Q76JU9 whole entry): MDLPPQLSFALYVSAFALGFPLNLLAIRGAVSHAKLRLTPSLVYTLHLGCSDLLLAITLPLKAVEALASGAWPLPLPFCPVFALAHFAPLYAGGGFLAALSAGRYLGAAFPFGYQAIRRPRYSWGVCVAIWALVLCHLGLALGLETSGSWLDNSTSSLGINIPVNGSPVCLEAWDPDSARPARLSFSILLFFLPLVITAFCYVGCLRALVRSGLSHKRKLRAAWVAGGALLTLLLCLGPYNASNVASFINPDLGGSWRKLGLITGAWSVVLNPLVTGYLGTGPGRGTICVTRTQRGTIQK
Sequence of Free fatty acid receptor 1 (Mus musculus, UniProt Q76JU9) (Q76JU9 whole entry): as above

COc1ccc(C(F)(F)F)cc1COc1ccc(CCC(=O)O)cc1C
EC50 [1]: > 30 µM
Ratio EC50 (Mus musculus [2]): > 85
Cmax [3]: 6780 ng/mL
clearance [4]: 20 mL/min/kg
Activity (Rattus norvegicus [5]): 151 mg/dL
EC50 [6]: 11.8 µM
fraction unbound [7]: 0.001
EC50 [8]: 0.299 µM
%max [9]: 108%
Activity (Mus musculus [10]): 1.6%
%max [11]: 105%
EC50 [12]: 25.3 µM
EC50 [13]: 6.21 µM
Ratio EC50 (Homo sapiens): 40
EC50 [14]: > 50 µM
%max [15]: 83%
%max [16]: 110%
AUC [17]: 3620 ng·h/mL
half-life [18]: 1.7 h
%max [19]: 124%
Activity (Mus musculus [20]): 106 mg/dL
%max [21]: 59%
Activity (Rattus norvegicus [22]): 139 mg/dL
EC50 [23]: 0.23 µM
EC50 [24]: 0.07 µM
bioavailability [25]: 110%
Ratio EC50 (Rattus norvegicus [26]): > 85
AUC [27]: 9440 ng·h/mL
